Converted amounts (≈) assume the structure as drawn.
What was measured:
Type in all cases: functional
Moraxella catarrhalis = assay: Antibacterial activity against Moraxella catarrhalis ATCC 25238 assessed as inhibition of bacterial growth incubated for 22 to 24 hrs; conditions: time 22-24 hrs
How it was run: (§1)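 Broth MIC referenced to an earlier protocol. Inocula come from mid-log cultures sub-cultured on soybean casein digest agar, adjusted to McFarland (~10⁸ CFU/mL), then diluted to ~10⁵ CFU/mL. Compounds and controls are serially diluted from 64 to 0.03 µg/mL. Tested in triplicate, read after 22–24 h at 37 °C. MIC is the lowest concentration with no visible growth.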

Staphylococcus aureus [1] = assay: Antibacterial activity against methicillin sensitive Staphylococcus aureus ATCC 29213 assessed as inhibition of bacterial growth incubated for 22 to 24 hrs; conditions: time 22-24 hrs; how it was run: as §1
Escherichia coli = assay: Antibacterial activity against clinical isolate Escherichia coli AB 117 assessed as inhibition of bacterial growth incubated for 22 to 24 hrs; conditions: time 22-24 hrs
Staphylococcus aureus [2] = assay: Antibacterial activity against methicillin resistant Staphylococcus aureus ATCC 33591 assessed as inhibition of bacterial growth incubated for 22 to 24 hrs; conditions: time 22-24 hrs
How it was run: (§2)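 Broth microdilution MIC. Strains were subcultured on Soybean Casein Digest Agar, and inocula were taken from mid-log culture, adjusted to McFarland (~10⁸ CFU/mL), then diluted to ~10⁵ CFU/mL. Serial dilutions ran from 64 to 0.03 µg/mL. Plates were incubated 22–24 h at 37 °C, in triplicate. MIC was the lowest concentration with no visible growth.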

Enterococcus faecalis = assay: Antibacterial activity against vancomycin resistant Enterococcus faecalis ATCC 700802 assessed as inhibition of bacterial growth incubated for 22 to 24 hrs; conditions: time 22-24 hrs; how it was run: as §2
Enterococcus faecium = assay: Antibacterial activity against Enterococcus faecium ATCC 49624 assessed as inhibition of bacterial growth incubated for 22 to 24 hrs; conditions: time 22-24 hrs; how it was run: as §1
Klebsiella pneumoniae = assay: Antibacterial activity against clinical isolate Klebsiella pneumoniae AB 356 assessed as inhibition of bacterial growth incubated for 22 to 24 hrs; conditions: time 22-24 hrs
Pseudomonas aeruginosa = assay: Antibacterial activity against clinical isolate Pseudomonas aeruginosa AB 645 assessed as inhibition of bacterial growth incubated for 22 to 24 hrs; conditions: time 22-24 hrs
[3] = system: Mycobacterium tuberculosis; assay: Antibacterial activity against Mycobacterium tuberculosis H37Rv ATCC 25618 assessed as inhibition of bacterial growth incubated for 2 days by CLSI protocol based broth microdilution method; conditions: H37Rv ATCC 25618, 48 h, time 2 day
Acinetobacter baumannii = assay: Antibacterial activity against clinical isolate Acinetobacter baumannii BAA 747 assessed as inhibition of bacterial growth incubated for 22 to 24 hrs; conditions: time 22-24 hrs
[4] = system: Mycolicibacterium smegmatis; assay: Antibacterial activity against Mycobacterium smegmatis ATCC 607 assessed as inhibition of bacterial growth incubated for 2 days by CLSI protocol based broth microdilution method; conditions: ATCC 607, 48 h, time 2 day
How it was run: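 CLSI broth microdilution in Middlebrook 7H9 with 10% ADC. Compounds are dissolved in DMSO at 4.0 mg/mL (stock) and serially diluted from 64 to 0.015 µg/mL. Inoculum is ~10⁵ CFU/mL, checked by plating on 7H11 agar. Rifampin and levofloxacin are positive controls; drug-free broth with DMSO is the negative control. Growth inhibition is read after 2 days at 37 °C as MIC.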

[5] = system: Staphylococcus epidermidis; assay: Antibacterial activity against clinical isolate methicillin resistant Staphylococcus epidermidis AB 735 assessed as inhibition of bacterial growth incubated for 22 to 24 hrs; conditions: time 22-24 hrs

| Compound | MIC (Moraxella catarrhalis) [µg/mL] | MIC (Staphylococcus aureus [1]) [µg/mL] | MIC (Escherichia coli) [µg/mL] | MIC (Staphylococcus aureus [2]) [µg/mL] | MIC (Enterococcus faecalis) [µg/mL] | MIC (Enterococcus faecium) [µg/mL] | MIC (Klebsiella pneumoniae) [µg/mL] | MIC (Pseudomonas aeruginosa) [µg/mL] | MIC [3] [µg/mL] | MIC (Acinetobacter baumannii) [µg/mL] | MIC [4] [µg/mL] | MIC [5] [µg/mL] |
| --- | --- | --- | --- | --- | --- | --- | --- | --- | --- | --- | --- | --- |
| COc1cc(CN2CCN(S(=O)(=O)c3ccc(Cl)cc3Cl)CC2)nc2ccc(F)cc12 | > 64 | > 64 | > 64 | > 64 | > 64 | > 64 | > 64 | > 64 | > 64 | > 64 | > 64 | > 64 |
| COc1cc(CN2CCN(S(=O)(=O)c3ccc(C)cc3)CC2)nc2ccc(F)cc12 | 16 (≈ 37.3 µM) | 64 (≈ 149 µM) | > 64 | > 64 | > 64 | > 64 | > 64 | > 64 | > 64 | > 64 | > 64 | 32 (≈ 74.5 µM) |
| COc1ccc2nc(CN3CCN(S(=O)(=O)c4ccc(NC(C)=O)cc4)CC3)cc(OC)c2c1 | > 64 | > 64 | > 64 | > 64 | > 64 | > 64 | > 64 | > 64 | > 64 | > 64 | > 64 | > 64 |
| COc1ccc2nc(CN3CCN(S(=O)(=O)c4ccccc4C(F)(F)F)CC3)cc(OC)c2c1 | 1 (≈ 2.02 µM) | 4 (≈ 8.07 µM) | 16 (≈ 32.3 µM) | 32 (≈ 64.6 µM) | 64 (≈ 129 µM) | 8 (≈ 16.1 µM) | > 64 | > 64 | > 64 | > 64 | > 64 | 16 (≈ 32.3 µM) |
| COc1ccc2nc(CN3CCN(S(=O)(=O)c4cccs4)CC3)cc(OC)c2c1 | > 64 | > 64 | > 64 | > 64 | > 64 | > 64 | > 64 | > 64 | > 64 | > 64 | 32 (≈ 73.8 µM) | > 64 |
| COc1ccc2nc(CN3CCN(C(=O)c4ccccc4F)CC3)cc(OC)c2c1 | > 64 | > 64 | > 64 | > 64 | > 64 | > 64 | > 64 | > 64 | > 64 | > 64 | > 64 | > 64 |
| COc1ccc2nc(CN3CCN(S(=O)(=O)c4c(C)cc(C)cc4C)CC3)cc(OC)c2c1 | > 64 | > 64 | > 64 | > 64 | > 64 | > 64 | > 64 | > 64 | > 64 | > 64 | > 64 | > 64 |
| CNS(=O)(=O)N1CCN(Cc2cc(OC)c3cc(OC)ccc3n2)CC1 | > 64 | > 64 | > 64 | > 64 | > 64 | > 64 | > 64 | > 64 | > 64 | > 64 | > 64 | > 64 |
| COc1cccc(C(=O)N2CCN(Cc3cc(OC)c4cc(OC)ccc4n3)CC2)c1 | > 64 | > 64 | > 64 | > 64 | > 64 | > 64 | > 64 | > 64 | > 64 | > 64 | > 64 | > 64 |
| COc1ccc2nc(CN3CCN(C(=O)c4ccccc4OC)CC3)cc(OC)c2c1 | > 64 | > 64 | > 64 | > 64 | > 64 | > 64 | > 64 | > 64 | > 64 | > 64 | > 64 | > 64 |
| COc1ccc2nc(CN3CCN(C(=O)c4ccc(Cl)c(Cl)c4)CC3)cc(OC)c2c1 | 64 (≈ 139 µM) | > 64 | > 64 | > 64 | > 64 | > 64 | > 64 | > 64 | > 64 | > 64 | > 64 | > 64 |
| COc1ccc2nc(CN3CCN(S(=O)(=O)c4cccc5ccccc45)CC3)cc(OC)c2c1 | > 64 | > 64 | > 64 | > 64 | > 64 | > 64 | > 64 | > 64 | > 64 | > 64 | > 64 | > 64 |
